Test results reported in PubChem BioAssay.
Results filed as inconclusive are left out.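 Rule for the calls, unless noted: active = RAM network inhibition above 8.4% in each of two replicates, 3 SD over the compound average; inconclusive = above 8.4% inhibition in only one replicate; inactive = 8.4% inhibition or less in each replicate.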

What was measured:
[1] = S. cerevisiae growth inhibition in permissive medium (OD615), pilot counter-assay for S. cerevisiae lifespan shortening project, permissive growth control (AID 705;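 active = growth inhibition above 25% in both replicates, a cutoff set 3 SD above the mean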); conditions: OD615, 24 h, at 10 µM, stronger effect = higher value
Outline: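 assay system = Saccharomyces cerevisiae strain carrying genetically modified DeaD replicative-lifespan system | medium = SC raffinose/galactose permissive medium | dosing = 10 µM single dose, 0.25% DMSO | schedule = 24 h compound exposure at 30 °C after 4 h pre-growth | measured by = OD at 615 nm | read-out basis = growth inhibition from lowered OD615 after 24 h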

[2] = S. cerevisiae growth inhibition in restrictive medium, OD615, pilot screen, restrictive growth control, yeast lifespan reduction project (AID 706;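 active = growth inhibition above a set limit, 3 SD over mean compound inhibition, in both replicates, cut at about 43% in these data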;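 note: modified DeaD lifespan yeast strain shifted to restrictive glucose medium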); conditions: OD615, 48 h, at 10 µM, stronger effect = higher value
Outline: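 Buffer or medium: CSMM-D glucose medium. Material: genetically modified Saccharomyces cerevisiae, DeaD replicative lifespan assay strain. Times: 48 h compound exposure at 30 °C. Measured by: optical density at 615 nm.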

[3] = doxorubicin toxicity protection in MRP-1 cells – H69AR cells, CellTiter-Glo, duplicate, MRP-1 activator project, pilot screen (AID 807;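 active = viability increase at or above a cutoff of the median across tested compounds plus 3 SD, cut at about 8.5% in these data, passing the limit was not always enough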;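 note: compound pretreatment 18-22 h then 72 h combined with doxorubicin; 0% = doxorubicin alone and 100% = vehicle without doxorubicin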); conditions: H69AR viability with doxorubicin, CellTiter-Glo luminescence; at 10 µM; stronger effect = higher value
[4] = viability of HCT116 without oncogenic beta-catenin – human colon tumor cells, pilot screen (AID 823;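 active = cell viability at or below a set limit in both duplicate runs, the limit being the all-compound median minus 4 SD, cut at about 23% in these data, passing the limit was not always enough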;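 note: 0% = wells killed by 20 µM Hyamine and 100% = untreated DMSO cell wells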); conditions: HCT116 beta-catenin knockout viability, CellTiter-Glo, 60 h; at 10 µM; stronger effect = lower value
[5] = viability of PTEN-null HCT116 cells – cell-based, HCT116 clonal line, CellTiter-Glo, pilot screen (AID 824;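 active = viability at or below 27.92% in each of two runs, the all-compound median minus 4 SD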;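 note: 0% = 20 µM Hyamine control and 100% = vehicle cell control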); conditions: HCT116 PTEN-deleted viability, 60 h, at 10 µM, stronger effect = lower value
[6] = RAM pathway blockade in budding yeast – dse1pr::URA3 reporter, 5-FOA selection, pilot screen (AID 869;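 active = inhibition over a set limit, the all-compound mean plus 3 SD, in both replicate runs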;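 note: 0% = DMSO wells with no growth and 100% = 10 µM 1-NA-PP1 with full growth; RAM network block rescues cells from 5-FOA so hits raise OD615 growth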); conditions: S. cerevisiae dse1pr::URA3 5-FOA growth, OD615, 2 d; at 10 µM; stronger effect = higher value; strain carries analog-sensitive mutant Cbk1 kinase
[7] = RAM signaling pathway blockade in yeast – S. cerevisiae, Pdr1DBD-CYC8 efflux-inhibited sensitized strain, primary screen (AID 1298);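 note: 0% = DMSO untreated cells without growth and 100% = 10 µM 1-NA-PP1 full growth; higher means more yeast growth rescued from 5-FOA killing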; conditions: S. cerevisiae cbk1-as DSE1-URA3 strain, 5-FOA growth OD615, 2 d; at 50 µM; stronger effect = higher value

C=CCC(=O)OCC(=O)Nc1ccc(Oc2ccccc2)cc1
inactive: growth inhibition [1] 6.73% | growth inhibition [2] 5% | viability increase [3] -5.15% | viability [4] 94.2% | viability [5] 94.1% | inhibition [6] -0.25% | RAM network inhibition [7] -0.31%

O=C(NCC1CCCO1)c1nnc(Cc2ccc(F)cc2)o1 (stereo not drawn)
inactive: growth inhibition [1] -12.6% | growth inhibition [2] 10.5% | viability increase [3] -0.18% | viability [4] 98.4% | viability [5] 99.4% | inhibition [6] 0.085% | RAM network inhibition [7] 1.47%

O=C(Cn1c2c(c(-c3ccccc3)cc1=O)CCCC2)N1CCCCCC1
inactive: growth inhibition [1] -10.5% | growth inhibition [2] -10.3% | viability increase [3] -3.64% | viability [4] 48.8% | viability [5] 49% | inhibition [6] 1.49% | RAM network inhibition [7] -0.37%

O=C(NCCN1CCOCC1)c1ccc2c(c1)N(Cc1ccc(F)cc1)C(=O)CS2
inactive: growth inhibition [1] -16.1% | growth inhibition [2] -8.1% | viability increase [3] 3.02% | viability [4] 92.5% | viability [5] 88.9% | inhibition [6] 0.08% | RAM network inhibition [7] 0.11%

Nc1c(Br)cc(Br)c(N2CCCC2=O)c1Br
inactive: growth inhibition [1] -6.31% | growth inhibition [2] -7.93% | viability increase [3] -2.68% | viability [4] 92.6% | viability [5] 92.7% | inhibition [6] 1.68% | RAM network inhibition [7] 0.63%

O=C(CCS(=O)CCC(=O)NCc1ccccc1)NCc1ccccc1
inactive: growth inhibition [1] -2.28% | growth inhibition [2] 6.21% | viability increase [3] -0.32% | viability [4] 97.9% | viability [5] 102% | inhibition [6] 0.92% | RAM network inhibition [7] 4.15%

CC(C)NC(=O)c1cc2c(-c3ccc(Cl)cc3)nn(C)c2s1
inactive: growth inhibition [1] -10.4% | growth inhibition [2] 3.42% | viability increase [3] -6.18% | viability [4] 74.5% | viability [5] 76.8% | inhibition [6] 3.84% | RAM network inhibition [7] 4.3%

O=C1c2cccnc2C(=O)N1Cc1ccccc1
inactive: growth inhibition [1] -1.31% | growth inhibition [2] -3.01% | viability increase [3] -0.58% | viability [4] 101% | viability [5] 101% | inhibition [6] 0.015% | RAM network inhibition [7] 0.79%

Cc1cc(C)c2c(n1)nn1c(C)c(CCC(=O)NCc3ccco3)c(C)nc21
inactive: growth inhibition [1] 3.4% | growth inhibition [2] 1.73% | viability increase [3] -4.82% | viability [4] 89.8% | viability [5] 94.8% | inhibition [6] 0.545% | RAM network inhibition [7] 2.09%

O=c1cc(O)c2c(=O)n(-c3ccccc3)c3ccccc3c2o1
inactive: growth inhibition [1] 8.67% | growth inhibition [2] 4.96% | viability increase [3] -4.59% | viability [4] 98.3% | viability [5] 87.1% | inhibition [6] 0.67% | RAM network inhibition [7] 0.42%

CC(=O)c1sc(N2C(=O)c3oc4ccccc4c(=O)c3C2c2ccc(C)o2)nc1C (stereo not drawn)
inactive: growth inhibition [1] 3.87% | growth inhibition [2] 6.34% | viability increase [3] -3.31% | viability [4] 96.1% | viability [5] 94.3% | inhibition [6] 1.98% | RAM network inhibition [7] -0.52%

O=C(OCC(=O)N1CCN(C(=O)c2ccco2)CC1)c1sc2ccccc2c1Cl
inactive: growth inhibition [1] -14.3% | growth inhibition [2] -20.1% | viability increase [3] -2.74% | viability [4] 96.3% | viability [5] 102% | inhibition [6] 0.845% | RAM network inhibition [7] 5.57%

CCOC(=O)N1CCN(C(=O)c2ccc3c(=O)n(CCC4=CCCCC4)c(=S)[nH]c3c2)CC1
inactive: growth inhibition [1] -6.92% | growth inhibition [2] 3.16% | viability increase [3] -7.23% | viability [4] 49.1% | viability [5] 45.5% | inhibition [6] 3.38% | RAM network inhibition [7] 4.35%

Cn1c(SCC(=O)Nc2ccccc2F)nnc1-c1cccnc1
inactive: growth inhibition [1] -5.35% | growth inhibition [2] -5.78% | viability increase [3] -0.11% | viability [4] 100% | viability [5] 92.8% | inhibition [6] 1.01% | RAM network inhibition [7] -1.31%
